# m5-HT2A agonist: mouse HTR2A agonism via beta-arrestin recruitment. 360,000 compounds, 0.66% hits. CHO-K1 mHTR2A beta-arrestin complementation, luminescence; percent of 30 µM serotonin response. P35363. activation, % at 7.6 µM;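 active = activation above a run cutoff, the mean activation of all tested compounds plus 3 SD, cut at about 14% in these data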;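 also: 0% = plate median of compound wells and 100% = 30 µM serotonin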
# Target sequence (P35363 whole entry, looked up): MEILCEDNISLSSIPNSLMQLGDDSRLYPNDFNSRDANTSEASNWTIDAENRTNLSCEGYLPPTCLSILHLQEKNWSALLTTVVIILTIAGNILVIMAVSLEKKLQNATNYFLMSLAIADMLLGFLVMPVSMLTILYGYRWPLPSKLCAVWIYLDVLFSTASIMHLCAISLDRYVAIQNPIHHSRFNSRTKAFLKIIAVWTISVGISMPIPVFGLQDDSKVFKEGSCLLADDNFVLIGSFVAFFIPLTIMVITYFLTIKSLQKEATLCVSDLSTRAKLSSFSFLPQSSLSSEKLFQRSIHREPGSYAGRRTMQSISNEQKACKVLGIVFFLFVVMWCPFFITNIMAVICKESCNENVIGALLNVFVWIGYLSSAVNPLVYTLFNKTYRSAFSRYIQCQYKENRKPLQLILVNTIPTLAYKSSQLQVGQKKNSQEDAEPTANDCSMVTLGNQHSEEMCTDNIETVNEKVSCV
# TAAR1 agonist: agonists of human TAAR1; CHO RD-HGA16 TAAR1, Fluo-8 calcium fluorescence; vehicle wells 0%, saturating PEA agonist 100%; activation, % at 3 µM; Q96RJ0; 360,000 compounds, 0.99% hits; AID 624467;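 active = activation above the mean activation of all test compounds in the run plus 3 SD, cut at about 38% in these data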
#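 Signal – calcium-sensitive Fluo-8 signal, excitation 470-495, emission 515-575 nm · System – RD-HGA16 (CHO) cells co-expressing Gα16 and hTAAR1 · Incubation – 17-24 h seeding, 75 min 37 °C dye, 30 min RT · Compound dosing – 3 µM single concentration · Repeats – no replicates (n 1)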
# MC4R antag cAMP: antagonists of human melanocortin 4 receptor (MC4R). P32245. 360,000 compounds, 0.48% hits. inhibition, % at 6.5 µM. AID 540295. MC4R-expressing cells, MTII-stimulated cAMP, LANCE TR-FRET;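 active = inhibition above its plate's cutoff, the mean of tested wells on that plate plus 3 SD, cut at about 29% in these data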;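 also: 0% = Melanotan II alone and 100% = Melanotan II plus saturating MCL0020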
#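 Assay system: human MC4R-expressing U2OS cells; reagent: Melanotan II stimulation of cells; dosing: 6.5 µM single dose; timing: compound 30 min, challenge 1 h, detection 1 h; signal: TR-FRET cAMP assay; replicates: one well per compound, no replicates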
# B2AR ag: activates human beta-2 adrenergic receptor causing internalization. P07550. Am2.2-beta2AR cells, FAP receptor internalization, flow cytometry. response, % (concentration not given with the values). 340,000 compounds, 0.43% hits;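 active = response above a set limit, near 3 SD of response in nonfluorescent compounds, cut at about 42% in these data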
# MC4R ag barr: human MC4R agonism via beta-arrestin | 360,000 compounds, 0.98% hits | P32245 | activation, % at 8.9 µM | U2OS MC4R beta-arrestin complementation, luminescence; percent of melanotan II response, DMSO zero;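 active = activation above a per-plate cutoff, the mean activation of sample wells on that plate plus 3 SD, cut at about 8% in these data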
# TAAR1 antag: antagonists of human TAAR1 | Q96RJ0 | CHO RD-HGA16 TAAR1, Fluo-8 calcium fluorescence, antagonist | inhibition, % at 3 µM | 360,000 compounds, 1.5% hits | AID 624466;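 active = inhibition above a per-plate cutoff, the mean inhibition of test compounds on that plate plus 3 SD, cut at about 49% in these data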;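 also: 0% = DMSO plus EC80 beta-PEA response and 100% = DMSO alone without agonist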
#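 System: CHO RD-HGA16 cells bearing hTAAR1. Reagent: EC80 β-phenethylamine stimulus. Schedule: seeding 17-24 h prior, 75-min 37 °C, 30-min RT dye loading. Signal: Fluo-8 intracellular calcium dye fluorescence, real-time kinetic reads. Read-out: % inhibition from peak post-agonist over basal fluorescence ratio. Benchmarks: vehicle wells and EC80 agonist wells. Replicates: n of 1.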
# Starred values were filed as active, the others as inactive; nt = no result shown. In the library only some 4.3% were active in any assay of this set; here they are far more common.
SMILES,m5-HT2A agonist,TAAR1 agonist,MC4R antag cAMP,B2AR ag,MC4R ag barr,TAAR1 antag
CCOC(=O)[C@]12CCCC=C1N(Cc1ccc(Cl)cc1Cl)C(=O)[C@H](CC(=O)N1CCN(C(=O)c3ccco3)CC1)C2,-1,0,nt,nt,nt,-22
COc1ccc(C2C(C(=O)O)c3ccccc3C(=O)N2Cc2ccco2)cc1 (configuration not stated),-3,1,-3,-8,-1,-17
O=C(COC(=O)c1n[nH]c2ccccc12)Nc1ccc(Cl)cc1[N+](=O)[O-],7,15,-10,-8,9.1*,31
CNS(=O)(=O)c1ccc(NC(=O)C2c3ccccc3Oc3ccccc32)cc1,1,12,4,3,1,0
COc1cccc(-c2nc(-c3ccc(NC(=O)c4cccs4)cc3)no2)c1,2,6,11,-7,3,51*
COc1ccc(C(=O)OCC(=O)Nc2sccc2C(N)=O)cc1[N+](=O)[O-],2,29,-13,13,-2,55*
CCOC(=O)C1=C(c2ccccc2)NC(=O)NC1c1ccc(OC)cc1 (configuration not stated),6,3,19,-2,-2,-16
COc1ccc(/C=C/C(=O)NC(=S)NCCc2ccc(OC)c(OC)c2)cc1,2,0,-9,16,17*,1
O=[N+]([O-])c1ccc(NCCCc2ccccc2)cc1,-6,-1,-2,nt,-3,52*
CC(C)C[C@H](NC(=O)OC(C)(C)C)c1nnc(SCC(=O)Nc2ccc(Br)cc2)o1,3,6,2,11,8.3*,21
COc1c(C(CC(C)C)OC(C)=O)ccc2c1C(=O)OCc1cc(C)cc(O)c1O2 (configuration not stated),5,-1,7,13,8.6*,-21
CCCCc1nc(NCCNC(=O)c2ccco2)c(C#N)c2c1CSC(C)(C)C2,nt,14,nt,nt,nt,46
Cc1cc(C)c2nc(NCCCNC(=S)NCCCN(C)C)c(C#N)cc2c1,0,5,1,43*,0,10
CC(=O)c1ccc(NC(=O)Nc2ccc(Cl)cc2)cc1,-7,42*,7,17,1,0
CCOC(=O)C1CCCN(c2cc(C)nc3cc(-c4ccc(F)cc4)nn23)C1 (configuration not stated),-3,43*,18,-4,4,28
N=C1/C(=C/c2coc3ccccc3c2=O)C(=O)N=C2SC(c3ccco3)=NN12,-8,nt,-2,-66,-1,nt
CC(C)CC(=O)/C(=C/c1ccc(N(C)C)cc1)n1cncn1,1,-1,3,-5,0,1
C[C@@H]1C=CCCO[C@]12C(=O)N(Cc1ccc(Br)cc1)c1cccc(Br)c12,nt,-1,nt,nt,nt,34
O=C(O)/C=C/c1ccc([N+](=O)[O-])o1,-2,3,4,16,-1,1
O=C(Cc1ccc(NC(=O)C2CCCN(C(=O)c3ccccc3)C2)cc1)Nc1cccc(C(=O)N2CCCC2)c1 (configuration not stated),nt,3,nt,nt,nt,-27
Cc1cc(N2CCOCC2)nc(NCc2ccccc2)n1,-10,49*,2,-27,0,41
COc1ccc(-c2ccc(C(=O)Nc3cccc(Oc4ccccc4)c3)c3occc23)c(C)c1,-2,1,2,nt,-1,-2
Cc1nc2ccccc2c2oc(C(=O)N3CCN(c4ccc([N+](=O)[O-])cc4)CC3)cc12,0,0,11,51*,2,5
CCC(C)c1ccccc1NC(=O)CN(C)CCOc1ccc(Cl)cc1 (configuration not stated),-10,6,18,10,8.6*,-12
Cc1cccc(CCNS(=O)(=O)c2ccc3c(c2)n(C)c(=O)c(=O)n3C)c1,3,39*,1,-7,0,-13
Cc1cc(C)nc(Nc2nc(C(N)Cc3ccccc3)cs2)n1 (configuration not stated),2,9,1,nt,-1,-2
CCN1C(=O)/C(=C/C=C2/SCCN2C)SC1=S,7,39*,-2,6,1,7

# Source: PubChem BioAssay (several laboratories)
